# Sampled rows, rich in hits. Any-hit rate of the full collection: about 3.1%.
# Apaf-1 inh – inhibitors of human Apaf-1 apoptosome, primary screen, biochemical, DEVD-Rh110 fluorescence, uHTS; AID 489030, 2010; 0.71% of 330,000 active; inhibition, % at 20 µM; reconstituted apoptosome caspase-3 activity; active = inhibition of at least 40% at 20 µM;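 note: plate controls were DMSO wells for no effect and DEVD-CHO caspase inhibitor wells for full effect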
#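 System: Apoptosome proteins | Medium: Hepes pH 7.5 with detergent and BSA | Also added: Cytochrome c trigger plus (Z-DEVD)2-Rh110 caspase-3 substrate | Incubation: 30 min compound preincubation, 50 min activation, room temperature | Detection: Rhodamine 110 fluorescence at Ex 480/Em 540 nm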
# MEKK3 PB1 HTS – modulators of MEKK3-MEK5 PB1 binding, primary screen, biochemical, wildtype MEKK3, multiplex bead flow cytometry, Alexa488-MEK5 | Mitogen-activated protein kinase kinase kinase 3 (Homo sapiens), Q99759 | bead-based flow cytometry, Alexa488-MEK5 binding to MEKK3; actives lie on both sides; 0 = blocked by unlabeled MEK5, 100 = vehicle | binding response (% of control), % at 10 µM | 1.4% of 290,000 active;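 active = binding response more than 3 SD above or below the average of its plate-row segment, actives on both sides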;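 note: Alexa488 bead fluorescence after subtracting the streptavidin-only scavenger bead signal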
# PREPL inh – PREPL enzyme inhibitors, primary screen, biochemical, fluorescence polarization | Prolyl endopeptidase-like (Homo sapiens), Q4J6C6 | recombinant PREPL, fluorescence polarization activity-based probe | inhibition, % at 5.96 µM | 0.68% of 320,000 active; in the data active = inhibition above about 43%;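 note: 0% = enzyme with DMSO and 100% = wells lacking enzyme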
# Target sequence (Q4J6C6 whole entry, looked up): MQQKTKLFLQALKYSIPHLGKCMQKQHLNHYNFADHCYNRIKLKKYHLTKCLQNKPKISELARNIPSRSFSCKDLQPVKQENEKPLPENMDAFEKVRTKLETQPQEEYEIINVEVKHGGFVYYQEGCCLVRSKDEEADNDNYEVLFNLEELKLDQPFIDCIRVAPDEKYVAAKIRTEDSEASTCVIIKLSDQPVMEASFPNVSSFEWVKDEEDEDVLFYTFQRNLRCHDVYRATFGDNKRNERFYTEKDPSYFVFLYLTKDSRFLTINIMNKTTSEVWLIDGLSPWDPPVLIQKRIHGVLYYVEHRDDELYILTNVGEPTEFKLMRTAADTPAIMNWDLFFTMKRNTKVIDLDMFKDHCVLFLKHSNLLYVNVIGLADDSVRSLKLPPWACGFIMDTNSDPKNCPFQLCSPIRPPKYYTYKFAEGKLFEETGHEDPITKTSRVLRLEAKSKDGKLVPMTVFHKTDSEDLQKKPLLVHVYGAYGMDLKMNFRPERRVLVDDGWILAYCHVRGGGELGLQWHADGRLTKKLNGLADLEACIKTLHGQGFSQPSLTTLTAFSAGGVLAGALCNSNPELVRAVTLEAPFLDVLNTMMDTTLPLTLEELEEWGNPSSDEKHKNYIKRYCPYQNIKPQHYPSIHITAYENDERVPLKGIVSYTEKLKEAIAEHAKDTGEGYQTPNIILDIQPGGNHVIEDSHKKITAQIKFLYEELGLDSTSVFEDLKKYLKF
# MEKK2wt PB1 HTS – modulators of MEK5 binding to wildtype MEKK2, primary screen, biochemical, multiplex bead flow cytometry, Alexa488-MEK5. Mitogen-activated protein kinase kinase kinase 2 (Homo sapiens), Q9Y2U5. AID 1531, 2009. Alexa488-MEK5 binding to MEKK2 WT; actives lie on both sides. 1.1% of 290,000 active. binding response (% of control), % at 10 µM; in the data active = binding response below about 67% or above about 130%
# MEKK2mut PB1 HTS – MEK5 binding signal on mutant MEKK2 PB1, primary screen, biochemical, multiplex bead flow cytometry, Alexa488-MEK5. percent response, % at 10 µM. Alexa488-MEK5 binding to MEKK2 mutant. AID 1530, 2009. 0.35% of 290,000 active; in the data active = percent response above about 24%, passing the limit was not always enough
# UBC13 polyUb – UBC13 polyubiquitin chain formation inhibitors, primary screen, biochemical, TR-FRET, uHTS; 0.47% of 330,000 active; inhibition, % at 20 µM; in the data active = inhibition above about 45%, passing the limit was not always enough
# MEKK2wt confirm – modulators of MEK5 binding to wildtype MEKK2, confirmation, biochemical, single concentration, multiplex bead flow cytometry; shares compounds with MEKK3 PB1 HTS; Alexa488-MEK5 binding to MEKK2 WT; actives lie on both sides; binding response (% of control), % at 10 µM; 2.4% of 5,900 active; AID 1892, 2009; in the data active = binding response below about 16% or above about 210%; inactive = in between
# MEKK2mut-MEK5 – mutant MEKK2 PB1-MEK5 binding signal retest – biochemical, single concentration, multiplex bead flow cytometry, confirmation; shares compounds with MEKK3 PB1 HTS; Alexa488-MEK5 binding to MEKK2 mutant; percent response, % at 10 µM; 2% of 5,900 active; AID 1893, 2009; in the data active = percent response mostly above about 71%, no sharp cut-off; inactive = mostly below about 38%;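 note: higher means compound restores mutant binding toward wildtype level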
# MEKK3 confirm – MEKK3 wild-type PB1 binding to MEK5, inhibitors, confirmation, biochemical, bead multiplex flow cytometry, single concentration, wildtype; AID 1894, 2009; binding response (% of control), % at 10 µM; Alexa488-MEK5 binding to MEKK3; active compounds read low; 1.8% of 5,900 active; shares compounds with MEKK3 PB1 HTS;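 active = binding response below 72% of control, or above a set upper limit, though filed actives all read lower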;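 note: 100% = DMSO only wells and 0% = binding blocked by excess unlabeled MEK5; lower values mean stronger disruption of MEK5 binding to MEKK3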
# Starred values were filed as active, the others as inactive; x = not tested or not shown; [ ] = another dose, or the depositor's remark.
SMILES,Apaf-1 inh,MEKK3 PB1 HTS,PREPL inh,MEKK2wt PB1 HTS,MEKK2mut PB1 HTS,UBC13 polyUb,MEKK2wt confirm,MEKK2mut-MEK5,MEKK3 confirm
COCCCNC(=O)c1cc2cc([N+](=O)[O-])cc(OC)c2oc1=O,-3,39*[inhibitor],-2,51,-16,-19,105,5,105
O=C(N1CCCCC1)N1CCC(c2nc3ccccc3[nH]2)CC1,-8,1.0*[inhibitor],-8,2.0*[inhibitor],-3,18,105,8,106
C#CCOCCOCCOCCNc1nc(N2CCOCC2)nc(N2CCN(C(=O)[C@H](Cc3cc4ccccc4[nH]3)n3cc([C@@H](N)Cc4ccc(O)cc4)nn3)CC2)n1,13,109,21,123,14,9,x,x,x
CCCNC(=O)c1c(N)n(-c2cc(OC)cc(OC)c2)c2nc3ccccc3nc12,24,105,4,95,-1,5,x,x,x
On1c(-c2ccccc2Cl)nc2ncccc21,-1,101,-1,101,4,-3,x,x,x
CCCCN(C(=O)COC(=O)c1ccc(C=O)cc1)c1c(N)n(CCC)c(=O)[nH]c1=O,-3,x,2,x,x,-13,x,x,x
CCC1SC(CC)C(=O)N(CC(=O)Nc2ccc3c(c2)OCO3)C1=O (centres undefined),12,133*,-7,102,0,-9,109,3,102
CCOc1cc(/C=N/NC(=O)c2ccccn2)ccc1OC(=O)c1cccs1,12,101,23,103,5,-6,x,x,x
COc1cc2cc(CN(Cc3cccs3)C(=S)Nc3ccccc3)c(=O)[nH]c2cc1OC,-11,104,9,103,1,6,x,x,x
COc1ccc(NC(=O)C23CC4CC(CC(Cl)(C4)C2)C3)cc1S(=O)(=O)N1CCOCC1,5,x,5,x,x,-9,x,x,x
CCOC(=O)c1ccc(NC(=O)c2nc[nH]c2C(=O)N[C@@H](CC(C)C)C(=O)OC(C)(C)C)cc1,12,82,-12,76,-18,-6,x,x,x
N#Cc1ccc(C(=O)OCC(=O)Nc2cccc(S(=O)(=O)NC3=NCCC3)c2)cc1,-12,x,27,x,x,3,x,x,x
Cc1ccc2cc(CN(CCN3CCOCC3)Cc3nnnn3Cc3ccco3)c(=O)[nH]c2c1C,x,2.0*[inhibitor],x,2.0*[inhibitor],-69,x,106,5,103
O=C(NNC(=O)c1cccs1)c1ccc(Cl)c(Cl)c1,-16,149*,-1,109,2,-6,97,-2,97
CC(C)CC(N=Cc1c(O)c2ccccc2oc1=O)C(=O)O (centres undefined),10,73*[inhibitor],3,93,-2,15,100,0,104
Cc1n[nH]c(C)c1Sc1ccccc1[N+](=O)[O-],-12,57*[inhibitor],-25,82,-3,10,101,-3,100
Cc1ccc(S(=O)(=O)NC(=O)Nc2nnc(C)s2)cc1,-5,0.0*[inhibitor],-1,0.0*[inhibitor],-16,1,100,5,98
COC(=O)CCC(=O)OC1(C)C(=O)C2=CN(Cc3ccc(OC)cc3)C(c3ccc(OC)cc3)=CC2=C(Br)C1=O (centres undefined),30,59,22,x,11,-85,x,x,x
NC(=O)Cn1c(-c2nonc2N)nc2ccccc21,0,99,4,101,-1,0,x,x,x
CCC(O)c1nc2ccccc2n1CCc1ccccc1 (centres undefined),2,109,2,108,10,4,x,x,x
Cc1nn2c(COc3ccc(NC(=O)c4ccccc4)cc3)nnc2c2ccccc12,-13,147*,1,109,1,-5,102,1,101
Cc1cc(Cl)cc(C)c1OCC(=O)N1CCN(c2ncccn2)CC1,4,x,-12,x,x,9,x,x,x
Cc1ccc(C(=O)NNc2cc(=O)n(C)c(=O)n2C)cc1C,20,142*,2,105,0,-13,102,-8,102
N#CC1(C#N)C(c2ccccc2)OC23CCCCC2C1(C#N)C(=N)O3 (centres undefined),5,140*,13,104,-1,-1,111,4,110
Cc1c(NC(=O)c2ccc([N+](=O)[O-])o2)cccc1-c1nc2ncccc2o1,8,98,32,97,-4,-7,x,x,x
SMILES,Apaf-1 inh,MEKK3 PB1 HTS,PREPL inh,MEKK2wt PB1 HTS,MEKK2mut PB1 HTS,UBC13 polyUb,MEKK2wt confirm,MEKK2mut-MEK5,MEKK3 confirm
CCCCCCCCCCCCN1C/C(=C\C(=O)OCC)c2cc(C(F)(F)F)ccc2S1(=O)=O,12,109,3,67*,51*,-28,98,-2,96
O=C(Nc1nn[nH]n1)c1cc(-c2ccc(Cl)c(Cl)c2Cl)nc2ccccc12,3,104,-9,139*,12,-5,86,-9,89
CN1CCC[C@H]1CCNC(=O)c1c(-c2ccsc2)sc2ccccc12,7,x,-9,x,x,19,x,x,x
Brc1ccc(C2=Nc3cccc4cccc(c34)N2)o1,-5,142*,17,109,2,-43,99,3,98
c1ccc(CSc2ccc(-c3cccs3)nn2)cc1,-1,129*,13,106,1,6,94,-1,92
O=C(NC1CCCC1)C(c1ccccc1)N(Cc1ccccc1)C(=O)c1csnn1 (centres undefined),4,102,-1,98,1,-9,x,x,x
O=C(OCc1nc2ccccc2s1)c1ccc(Br)o1,12,144*,-10,134,6,0,104,-1,101
Cc1nn(CCO)c2c1C(=O)CCC2,5,128*,13,116,12,-5,106,3,105

# Compound activity (PubChem)
